Screening data from PubChem BioAssay.
Autophagy HCS: autophagy modulators in MEF cells, primary screen, imaging, high-content, MEF GFP-LC3; calls only at 10 µM (by protocol); MEF GFP-LC3 puncta imaging; test concentration mostly 10 µM; AID 463193, 2010; 190,000 tested, 0.98% active;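 active = percentage of spot-positive cells more than 3 SD above its plate mean, without a fluorescence outlier flag or 80% toxicity; inconclusive = no clear call, values can overlap the other calls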;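 note: spot-positive cell cutoff set from DMSO-treated cells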
ROMK mod: ROMK potassium channel modulators, primary screen, cell-based, thallium flux, MLSMR library; AID 1918, 2009; 130,000 tested, 2% active; Tet-inducible ROMK, thallium flux fluorescence; actives lie on both sides; B-score at 10 µM;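 active = signal ratio slope over the read window, or its plate-corrected B-score, at least 3 SD from the plate mean, either direction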;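 note: B-score of the F/F0 ratio slope over 7 to 12 s after thallium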
Target sequence (P48048 whole entry, looked up): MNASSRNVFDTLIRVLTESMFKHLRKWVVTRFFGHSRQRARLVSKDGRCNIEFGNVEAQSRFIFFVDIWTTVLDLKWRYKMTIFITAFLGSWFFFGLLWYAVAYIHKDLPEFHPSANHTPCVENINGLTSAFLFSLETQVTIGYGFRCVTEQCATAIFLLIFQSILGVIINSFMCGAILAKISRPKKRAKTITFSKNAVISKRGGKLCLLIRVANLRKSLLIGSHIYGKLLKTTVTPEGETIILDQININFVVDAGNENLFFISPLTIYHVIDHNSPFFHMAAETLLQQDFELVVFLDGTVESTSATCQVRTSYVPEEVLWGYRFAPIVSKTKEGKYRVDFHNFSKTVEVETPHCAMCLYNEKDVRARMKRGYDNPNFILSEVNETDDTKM
DTT redox prof: compounds producing H2O2 with reducing agent – biochemical, NIH compound library profiling, artefact control for MLSCN library redox annotation, primary screen. 200,000 tested, 0.03% active. DTT-dependent redox cycling H2O2, phenol red/HRP absorbance; 100% = 100 µM peroxide control, 0% = buffer. AID 878, 2007. activation, % at 10 µM;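 active = activation of at least 50% relative to the plate's high and low controls in the primary single-dose screen; inactive = activation below 50%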;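 note: compound incubated with DTT at 0.8 mM final as the reducing agent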
Cl transport mod: KCC2 cotransporter modulators, thallium flux, primary screen, cell-based, HEK293 KCC2, FluoZin-2 fluorescence, MLSMR; KCC2 cells, thallium flux FluoZin-2 fluorescence; B-score of Tl+ flux slope (higher = more flux/activation; lower = inhibition) at 10 µM; 190,000 tested, 2.2% active; AID 1456, 2008;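 active = thallium flux slope and its plate-corrected score both differing from the plate sample mean at a set confidence after two filtering rounds, in either direction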;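 note: slope of fluorescence scaled to starting intensity during 10 to 20 s after thallium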
Dynein transport: inhibitors of GR-EGFP nuclear translocation, primary screen, dynein cargo transport inhibitor project, imaging, high-content, 3617.4 mouse cells. test concentration mostly 20 µM; stimulated with dexamethasone, 1 µM; hits give low values. z-score, hits read low. 220,000 tested, 0.47% active;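 active = plate z-score of nuclear minus cytoplasmic receptor signal below a set negative limit, without overly bright fluorescence or cell loss, cut at about -3.5 in these data, passing the limit was not always enough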;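 note: z-score of nuclear minus cytoplasmic ring GR-EGFP intensity difference per well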
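Also added: dexamethasone, 1.0 µM final. Medium: tet-free, stripped-serum medium. Detection: fixed, Hoechst-stained cells imaged at 10x for EGFP. Read-out: nuclear-to-cytoplasmic GR-EGFP distribution per well. Times: induction 48 h, compound 1 h, agonist 30 min.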
Dynein confirm: dynein cargo transport inhibitors, GR-EGFP translocation, confirmation, imaging, high-content imaging, GR-EGFP cells | shares compounds with Dynein transport | 3617.4 GR-EGFP nuclear translocation imaging, dexamethasone-induced | calls only at 20 µM | 1,000 tested, 69% active | AID 463116, 2010;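 active = inhibition of receptor movement into the nucleus at or above a set limit in both runs, with normal cell brightness and cell count; inconclusive = limit reached in only one run, brightness and count normal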;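 note: dexamethasone at 1 µM final in well for 30 min; nuclear minus cytoplasmic GR-EGFP mean intensity difference in channel 2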
KCC2 secondary: KCC2 modulators in sodium-free buffer, confirmation, cell-based, HEK293 KCC2, thallium flux, secondary assay; shares compounds with Cl transport mod; FluoZin2 fluorescence; hits give high values; normalised thallium flux (F/F0 slope) at 10 µM; 3,700 tested, 15% active; AID 1713, 2009;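 active = thallium flux slope above the same plate's solvent-only control mean plus 3 SD; inconclusive = the two replicate wells disagree; inactive = no significant difference from solvent-only control wells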
KCC2 bumet counter: thallium flux persisting under bumetanide in KCC2 cells, confirmation, counter-screen for KCC2 modulator project, cell-based, HEK293 KCC2, FluoZin2, secondary assay 3; shares compounds with Cl transport mod; HEK293-KCC2 + bumetanide/ouabain; hits give high values; normalized thallium flux at 10 µM; 3,700 tested, 49% active;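 active = thallium entry rate above the same plate's blocked-transporter control wells by more than 3 SD; inconclusive = the two repeat wells disagree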;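 note: raw slope of fluorescence over initial fluorescence between 10 and 20 s after thallium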
KCC2 secondary2: KCC2 modulators without ouabain present, confirmation, cell-based, HEK293 KCC2, thallium flux, FluoZin2, secondary assay 2; shares compounds with Cl transport mod; thallium flux FluoZin2 fluorescence; actives lie on both sides; F/F0 rise rate, 10–20 s post-thallium; normalized thallium flux at 10 µM; 3,700 tested, 23% active; AID 1715, 2009;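 active = thallium flux slope more than 3 SD above or below the plate's solvent-only control mean, mostly below; inconclusive = the two repeat wells disagreed; inactive = no significant shift from solvent-only controls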;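 note: raw slope with 0.1% DMSO as baseline and bumetanide as block control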
HEK counter1: thallium flux modulation in parental HEK cells, confirmation, counter-screen for KCC2 modulator project, cell-based, counterscreen 1. shares compounds with Cl transport mod. HEK293 parental cells, thallium flux FluoZin2, ouabain; baseline-ratio fluorescence slope, 10–20 s after thallium. thallium flux rate (normalised fluorescence) at 10 µM. 3,700 tested, 46% active;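 active = thallium flux rate significantly above the same plate's solvent-only control wells, beyond their mean plus 3 SD; inconclusive = the two replicate wells gave conflicting results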
KCC2 retest ouab: KCC2 inhibitors and activators, ouabain retest, confirmation, HEK-KCC2 cells; shares compounds with Cl transport mod; HEK293-KCC2, thallium flux FluoZin2 fluorescence; bidirectional: low = inhibitor, high = activator; raw Tl+ flux slope (below DMSO = inhibition, above = activation) at 10 µM; 3,700 tested, 48% active;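 active = thallium flux slope beyond 3 SD from same-plate DMSO control mean in most replicates, usually higher, sometimes lower; inconclusive = repeat tests gave conflicting results; inactive = no significant difference from controls in most replicates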;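 note: slope of initial-normalized fluorescence between seconds 10 and 20 after thallium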
HEK counter2: native HEK Tl+ uptake effects, second counter-screen – HEK cells, counterscreen 2, counter-screen for KCC2 modulator project, confirmation; shares compounds with Cl transport mod; HEK293 parental, thallium flux FluoZin-2 fluorescence slope; thallium flux slope at 10 µM; 3,700 tested, 33% active;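 active = thallium flux slope above the same plate's solvent-control mean plus 3 SD in both duplicate wells; inconclusive = duplicate wells that disagreed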;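 note: run without ouabain in cells lacking the KCC2 cotransporter; slope of fluorescence scaled to its starting value between 10 and 20 s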
ROMK hit retest: ROMK channel modulator hit retest, confirmation, cell-based, thallium flux, duplicate, resupplied hits | fluorescence ratio; hits give low values | 3,000 tested, 54% active | normalized thallium flux (F/F0 slope) at 10 µM | shares compounds with ROMK mod;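 active = Flux at 10 µM at least 3 SD below or above vehicle control mean in one or both replicates; inconclusive = no clear call, values can overlap the other calls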
An asterisk follows results filed as active; i = inactive; ? = inconclusive; . = no result shown; + = active, no number. The list is not random: actives were taken first. Their share in the collection is about 4.1%.

SMILES	Autophagy HCS	ROMK mod	DTT redox prof	Cl transport mod	Dynein transport	Dynein confirm	ROMK hit retest	others
CCN1/C(=C\C=C2\C(=O)N(C)C(=S)N2C)Sc2ccccc21	i	0.61	-1	-1.1	0.76	.	.
COc1ccc(OC)c(C(=O)c2coc3ccc(OC(C)=O)cc23)c1	i	0.86	-1	.	0.23	.	.
CN1C(N)=NC(=O)/C1=C/c1ccccc1F	i	-0.18	-1	-0.038	0.62	.	.
Cc1noc(C)c1COc1ccc(C(=O)OCC(=O)NC2CCCCC2C)cc1 (stereo unspecified)	i	.	2	0.82	-1.3	.	.	KCC2 secondary=0.009;KCC2 bumet counter=0.0055;KCC2 secondary2=0.033;HEK counter1=0.008;KCC2 retest ouab=0.018;HEK counter2=?
CCN(CC)c1ccc(/C=C2\CCC(/C=N/NC(=O)c3ccc(=O)n(C)c3)=C2N2CCOCC2)cc1	+	.	0	-1.6	-4.9	+	0.053*
CCOc1ccc(NC(=O)C2CC=CCC2C(=O)O)cc1 (stereo unspecified)	i	.	3	.	-0.4	.	0.084
c1ccc(Cc2nnc3sc(-c4ccco4)nn23)cc1	i	.	-2	-0.016	-0.75	.	.
CC1CN(C(=O)c2cc3c(s2)CCC3)CC(C)O1 (stereo unspecified)	i	.	1	0.72	0.49	.	0.086
COc1ccc(CS(=O)(=O)/C(Cl)=C(/Cl)C(=O)Nc2ccc(OC)nc2)cc1	i	-2.8*	0	0.86	-4.6	+	?
CC(=O)OCC(OC(C)=O)C(OC(C)=O)C(OC(C)=O)C(=O)Nc1ccc(C)cc1 (stereo unspecified)	i	.	0	-0.093	-0.39	.	0.087
COc1ccccc1S(=O)(=O)Cc1ccc(C(=O)NC2CCCCC2)o1	i	.	1	0.14	1.4	.	0.083
C=CS(=O)(=O)c1ccc(Oc2ccc(S(=O)(=O)C=C)cc2)cc1	i	-5.8*	0	-0.94	-4*	+	0.041*
CC(C)(C)c1cnnn1-c1ccc(C(=O)CCl)cc1	i	.	2	0.16	-4.1*	+	0.054*
S=c1sc2c(Cl)ncnc2n1-c1ccccc1	i	0.023	0	-4.3*	-4*	+	.	KCC2 secondary=0.0058;KCC2 bumet counter=0.0046;KCC2 secondary2=0.033;HEK counter1=0.0073;KCC2 retest ouab=0.019;HEK counter2=0.01
CCOC(=O)C1=C(Cc2ccc(OC)cc2)C(=O)c2ccccc2C1=O	i	.	-3	6.6*	-6.1	+	.	KCC2 secondary=0.0076;KCC2 bumet counter=0.0082*;KCC2 secondary2=0.03;HEK counter1=0.011*;KCC2 retest ouab=0.018;HEK counter2=?
CCCN1C(=O)/C(=C/c2c(NCCCOC(C)C)nc3c(C)cccn3c2=O)SC1=S	+	.	-7	-0.063	-4.6	?	0.055*
Cn1cnc([N+](=O)[O-])c1S(=O)(=O)c1ccc(Cl)cc1	i	-4.8*	0	-0.92	-4.2*	+	0.059*
CC(=O)c1ccc(NC(=O)C(C)OC(=O)COc2ccc(C#N)cc2)cc1 (stereo unspecified)	i	0.0081	0	-0.18	0.68	.	.
COc1ccc(NC(=O)/C(Cl)=C(/Cl)S(=O)Cc2ccccc2)cn1 (stereo unspecified)	i	-3.5*	0	.	-5.4*	+	0.047*
COc1cc(C2Oc3ccccc3C=C2[N+](=O)[O-])cc(OC)c1OC (stereo unspecified)	.	-7*	.	-2.2	-5.6*	+	0.033*
O=c1cc(-c2c(F)c(F)c(F)c(F)c2F)oc2c(F)c(F)c(F)c(F)c12	i	.	-2	-2.7*	-8.2*	+	.	KCC2 secondary=0.0068;KCC2 bumet counter=?;KCC2 secondary2=0.031;HEK counter1=0.0078;KCC2 retest ouab=0.02;HEK counter2=0.011
CCCS(=O)(=O)c1nnnn1-c1cccc(OC)c1	i	-8.4*	-3	0.12	-5.5*	+	0.046*
Cc1ccc(Cn2nnc3c(=O)[nH]c(C4CCN(S(=O)(=O)c5ccc(C)cc5)CC4)nc32)cc1	i	1.1	0	.	0.51	.	.	KCC2 secondary=0.0071;KCC2 bumet counter=0.0049;KCC2 secondary2=0.031;HEK counter1=0.008;KCC2 retest ouab=0.019;HEK counter2=0.011
Cn1cccc1/C=N\NC(=O)Cc1ccc(Br)c2ccccc12	i	-0.24	-1	0.0028	-0.22	.	.
Cc1ccc(S(=O)(=O)CC(=O)c2ccc3c(c2)OCCO3)cc1	.	.	.	0.58	1.5	.	.
COc1ccc(C(C(=O)NCC2CCCO2)N(C(=O)CNC(=O)c2cccs2)c2ccc(C(C)=O)cc2)cc1OC (stereo unspecified)	i	-0.45	0	-0.27	0.23	.	.
COC(=O)C(=Cc1ccccc1[N+](=O)[O-])C(=O)OC	.	-2.6*	.	0.13	-5.4*	+	0.051*
Cn1c(CCNC(=O)c2ccc(Cl)c(Cl)c2)nnc1SCc1ccc(Cl)c(Cl)c1	i	.	-1	.	-0.12	.	0.079
CCCN1Cc2cccc(C(=O)Nc3ccc(C)cc3)c2C1=O	i	-0.47	0	.	1.4	.	.	KCC2 secondary=0.0058;KCC2 bumet counter=0.0043;KCC2 secondary2=0.028;HEK counter1=0.0073;KCC2 retest ouab=0.018;HEK counter2=0.0099
